Bioassay records as filed in PubChem.
A selection: hits, their analogues and other compounds. The true share with any hit is near 2.5%.
SENP1 FRET inh: blocks the human SENP1 SUMO protease catalytic domain; Q9P0U3; AID 624204; actives 0.21% (n = 360,000); recombinant SENP1 catalytic domain, CyPet-SUMO1-YPet FRET cleavage; inhibition, % at 10 µM;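 active means inhibition at least 30% at 10 µM, raw YFP signal under a set limit, fluorescence ratio 0.5 to 1.5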;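 further: 0% = enzyme with DMSO and 100% = no enzyme wells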
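Test system: hSENP1 catalytic domain, recombinant; Amount: 20 pM final SENP1 enzyme; Medium: Tris pH 8 buffer plus EDTA, NaCl, BME, BSA, NP40, catalase; Schedule: 50 min enzyme reaction, room temperature, light-protected; Technique: FRET fluorescence in CFP and YFP emission channels; Controls: no-enzyme wells low, DMSO-plus-enzyme wells high control.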
SENP8 block-1: SENP8 protease inhibition | purified SENP8, Z-RLRGG-aminoluciferin cleavage, luminescence | inhibition, % at 10 µM | actives 1.2% (n = 330,000); in the data active means inhibition above about 50%
Target sequence (Q96LD8 whole entry, looked up): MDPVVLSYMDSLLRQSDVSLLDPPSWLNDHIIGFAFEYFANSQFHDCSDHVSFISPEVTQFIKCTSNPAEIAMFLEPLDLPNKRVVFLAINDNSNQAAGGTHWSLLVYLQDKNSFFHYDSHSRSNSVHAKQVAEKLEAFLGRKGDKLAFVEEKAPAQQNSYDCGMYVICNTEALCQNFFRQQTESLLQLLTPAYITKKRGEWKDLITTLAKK
SENP7 block: SENP7 protease inhibition. recombinant SENP7, Z-RLRGG-aminoluciferin luminescence, 40 min. inhibition, % at 5 µM. actives 1.5% (n = 330,000);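 active means inhibition above about 50% at the single test dose, limit read from the data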;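 further: plate controls were DMSO with enzyme for no effect and no enzyme buffer wells for full effect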
SENP6 inh: inhibitors of human SENP6 protease; inhibition, % at 10 µM; Q9GZR1; Recombinant SENP6 catalytic domain, aminoluciferin luminescence; actives 1.8% (n = 330,000);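 active means inhibition above about 50% at the single tested dose, limit read from the data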;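 further: plate controls were DMSO wells with enzyme for no effect and DMSO wells lacking enzyme for full effect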
Target sequence (Q9GZR1 628-1112 limits assumed): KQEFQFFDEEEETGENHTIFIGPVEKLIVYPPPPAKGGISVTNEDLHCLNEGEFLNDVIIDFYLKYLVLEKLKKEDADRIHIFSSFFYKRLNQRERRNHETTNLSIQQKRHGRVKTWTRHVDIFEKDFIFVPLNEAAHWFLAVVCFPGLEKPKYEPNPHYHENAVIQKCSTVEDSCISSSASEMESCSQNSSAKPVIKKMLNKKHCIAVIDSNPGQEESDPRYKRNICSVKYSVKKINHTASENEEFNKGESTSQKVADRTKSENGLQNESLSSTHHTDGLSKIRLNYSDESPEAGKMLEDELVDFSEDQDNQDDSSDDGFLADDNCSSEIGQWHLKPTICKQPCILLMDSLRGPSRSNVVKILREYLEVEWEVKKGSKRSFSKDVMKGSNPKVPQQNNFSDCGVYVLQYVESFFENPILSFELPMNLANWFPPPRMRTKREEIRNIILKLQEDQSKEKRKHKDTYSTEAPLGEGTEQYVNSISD
SENP8 block-2: blocks human SENP8 cleavage of Nedd8 substrate. Q96LD8. recombinant SENP8, Nedd8 substrate fluorescence. inhibition, % at 20 µM. actives 0.64% (n = 360,000). AID 602440; in the data active means inhibition mostly above about 40%, no sharp cut-off; inactive means mostly below about 27%
SENP8 confirm: confirmation of human SENP8 protease inhibitors; actives 40% (n = 6,200); shares compounds with SENP7 block; Recombinant SENP8, Z-RLRGG-aminoluciferin luminescence, 60 min; inhibition, % at 12.5 µM; AID 488912;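 active means mean inhibition across replicates above about 50%, limit read from the data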
SENP6 confirm: human SENP6 inhibition, confirmed | actives 58% (n = 6,200) | shares compounds with SENP7 block | AID 488915 | recombinant SENP6, Z-RLRGG-aminoluciferin luminescence | inhibition, % at 12.5 µM
SENP7 conf: confirmation of human SENP7 protease inhibitors; shares compounds with SENP7 block; recombinant SENP7, Z-RLRGG-aminoluciferin luminescence, 40 min; inhibition, % at 12.5 µM; actives 69% (n = 6,200); AID 488917
Casp3 SENP sel: selectivity test for SENP inhibitors: human caspase-3 inhibition; AID 488918; purified caspase-3, Z-DEVD-aminoluciferin luminescence, 60 min; shares compounds with SENP7 block; actives 60% (n = 6,200); inhibition, % at 12.5 µM;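 active means mean inhibition above about 50%, limit read from the data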;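 further: plate controls were enzyme with DMSO for no effect and wells without caspase-3 for full effect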
SENP luc ctr: interferes with luciferase luminescence in SENP counter-screen; actives 39% (n = 6,200); shares compounds with SENP7 block; Pre-incubated SENP8/Z-RLRGG-aminoluciferin, luciferase luminescence interference; inhibition, % at 12.5 µM; AID 488919;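 active means mean inhibition above about 50% when retested at one dose, limit read from the data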;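 further: plate controls were DMSO wells with completed reaction for no effect and substrate without enzyme for full effect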
* marks the source's active call; other numbers are inactive results; x = no result shown.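 How the source made its calls, unless noted: active means mean inhibition above about 50% in the one-dose retest (limit read from the data); inactive means the rest.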

SMILES | SENP1 FRET inh | SENP8 block-1 | SENP7 block | SENP6 inh | SENP8 block-2 | SENP8 confirm | SENP6 confirm | SENP7 conf | Casp3 SENP sel | SENP luc ctr
Cc1ccnc(NC(=O)/C=C/c2ccccc2Cl)c1 | -0.4 | 92.8* | 98.2* | 95.7* | -3.2 | 82.3* | 92.0* | 90.9* | 93.6* | 62.7*
CCc1nnc(NC(=O)c2ccc(-c3ccccc3Cl)o2)s1 | -0.5 | 10.2 | 68.1* | 33.0 | -228.4 | 4.6 | 2.9 | 1.4 | 8.6 | -2.7
COc1ccc(C(=O)O/N=C(\C)c2nccs2)cc1 | 7.7 | 86.8* | 96.8* | 79.3* | 6.2 | 73.3* | 95.8* | 100.4* | 96.2* | 42.6
CCOC(=O)CNc1ccc2c(c1)OCO2 | -8.6 | 4.1 | -0.6 | 58.5* | 1.1 | 12.6 | 12.3 | 7.7 | 2.1 | -3.0
O=C1C(c2c(O)[nH]c3ccccc23)=Nc2ccccc21 | -1.5 | 2.6 | -8.5 | 5.5 | 20.7 | x | x | x | x | x
O=C(NCc1cccnc1)c1ccc(-c2cccc(Cl)c2Cl)o1 | -11.1 | 2.2 | 90.6* | 7.9 | -5.0 | -29.1 | -16.0 | -6.4 | -4.0 | -6.6
O=C(CCc1ccccc1)Nc1sc2c(c1C(=O)O)CCCC2 | 1.5 | 3.2 | 0.1 | 3.3 | -21.4 | x | x | x | x | x
Cc1noc(C)c1CSCC(=O)Nc1cc(S(=O)(=O)N2CCOCC2)ccc1OC(C)C | 0.6 | -0.8 | 2.4 | -14.0 | 2.6 | x | x | x | x | x
COc1ccccc1NC(=S)NNC(=O)c1ccccc1Br | -0.2 | 46.5 | 70.6* | 75.3* | -13.2 | 20.8 | 15.7 | 15.0 | 6.5 | 14.7
O=[N+]([O-])c1ccc(N/N=C/c2cccnc2)cc1 | -25.0 | 2.5 | 4.6 | 31.9 | -93.1 | x | x | x | x | x
CCOc1ccc(/C=C/C(=O)Oc2ccc(OC)cc2)cc1 | 1.5 | -13.9 | 9.4 | 8.8 | 12.1 | x | x | x | x | x
COc1ccccc1NC1=C(Cl)C(=O)N(c2ccccc2)C1=O | 3.3 | 0.2 | -1.8 | 1.4 | 33.8 | x | x | x | x | x
O=C(Nc1ccccc1)c1cc(-c2ccccc2Cl)no1 | 4.0 | 68.7* | 85.3* | 88.0* | 22.0 | 80.7* | 81.0* | 95.4* | 69.3* | 74.2*
COc1cc(C)c(C(=O)Oc2cc(C)c(C(=O)O)c(O)c2)c(O)c1 | -0.4 | 55.4* | -2.7 | 55.5* | 33.5 | 42.1 | 34.8 | 63.6* | 22.1 | 58.9*
CCCN1CCN(C(=O)Cn2nc(CC)n3c(cc4sccc43)c2=O)CC1 | 0.0 | -7.8 | 3.4 | -0.1 | 18.2 | x | x | x | x | x
COc1cc2c(C#N)c(N3CCc4ccccc4C3)nc(N)c2c(N)n1 | -24.6 | 80.2* | 38.4 | 82.7* | -264.9 | 7.7 | 29.8 | 19.2 | 5.2 | 3.2
Cc1cc(C)nc(N(C#N)Cc2ccccc2C)n1 | 1.0 | 0.5 | 96.2* | -9.0 | 24.8 | -6.7 | -0.5 | -2.9 | -2.2 | -2.4
Cc1occc1C(=O)Nc1ccc(OCc2ccccc2)cc1 | 0.6 | 96.4* | 99.6* | 97.6* | -2.0 | 90.5* | 100.0* | 103.6* | 98.7* | 73.4*
O=C(/C=C/c1ccco1)Nc1ccc2c(c1)OCCO2 | -0.2 | 37.7 | 41.3 | -14.3 | 24.3 | x | x | x | x | x
Cc1cccc(-c2cc3nc4c(c(N5CCOCC5)n3n2)CCCC4)c1 | 0.9 | 52.6* | 5.4 | 65.2* | -198.1 | 59.9* | 51.4* | 49.7 | 48.5 | 13.0
O=[N+]([O-])c1ccc2cn(-c3ccccc3)nc2c1 | 3.2 | 60.5* | 81.2* | 14.0 | 20.6 | 34.4 | 69.6* | 91.7* | 69.1* | 44.0
O=C(CCN1C(=O)C2CC=CCC2C1=O)Nc1cc(C(F)(F)F)ccc1N1CCCC1 (centres undefined) | -2.3 | -13.6 | -9.2 | -8.4 | -3.0 | x | x | x | x | x
O=C(CCn1c(=O)oc2ccccc21)NCCN1CCc2ccccc2C1 | -2.7 | -0.5 | 12.0 | -7.6 | 10.8 | x | x | x | x | x
O=C(Nc1ccccc1)Nc1cccc2cccnc12 | -2.1 | 59.6* | 73.5* | 42.1 | 8.3 | 79.8* | 80.1* | 94.2* | 58.6* | 77.2*
COc1ccc(S(N)(=O)=O)cc1C(=O)OCC(=O)N1CCCC(C)C1 (centres undefined) | 0.3 | 4.5 | -5.9 | -17.4 | 3.6 | x | x | x | x | x
SMILES | SENP1 FRET inh | SENP8 block-1 | SENP7 block | SENP6 inh | SENP8 block-2 | SENP8 confirm | SENP6 confirm | SENP7 conf | Casp3 SENP sel | SENP luc ctr
Cc1cc(NC(=O)c2ccccc2)ncc1NC(=O)c1ccco1 | -11.5 | 79.8* | 91.1* | 91.2* | -2.1 | 88.7* | 87.9* | 98.9* | 96.5* | 86.7*
COc1ccccc1/C=C/C(=O)OCC(=O)Nc1ccc2c(c1)OCCO2 | 1.4 | -24.3 | 2.2 | -18.7 | -118.0 | x | x | x | x | x
Oc1ccc(-c2csc(-c3cccnc3)n2)c(O)c1 | 0.4 | 35.3 | 55.2* | 66.1* | -73.8 | 44.4 | 41.9 | 82.0* | 54.4* | 58.0*
Cc1ccnc(NC(=O)c2sc3ccccc3c2Cl)c1 | 0.9 | 57.4* | 89.3* | 71.0* | -2.5 | 42.2 | 37.4 | 15.6 | 55.2* | 6.3
Cc1ccc(CSc2ccc(-c3ccco3)nn2)cc1 | 4.5 | -1.3 | 68.5* | 84.1* | -0.3 | 33.0 | 77.2* | 96.0* | 68.7* | 29.8
Oc1ccc(/C=N/NC(=S)N/N=C/c2ccc(O)cc2)cc1 | -1.9 | 36.8 | 25.7 | 61.9* | -76.8 | 54.5* | 51.7* | 75.6* | 84.9* | 59.1*
CCOC(=O)C1(CCCc2ccccc2)CCN(C(=O)CCc2cnn(C)c2)CC1 | 3.8 | -1.9 | -7.3 | -7.9 | 14.8 | x | x | x | x | x
CCc1cc(C(=O)Nc2ncccc2O)sc1C | 2.4 | 40.3 | 67.1* | 66.0* | 0.9 | 51.5* | 52.6* | 85.7* | 81.0* | 63.4*
CCOc1ccc(OCc2ccc(C(=O)NN=Cc3ccc[nH]3)cc2)cc1 | 0.2 | 71.3* | 92.7* | 92.6* | -337.6 | -0.7 | -0.5 | 2.6 | 16.2 | 28.7
COc1cccc(-c2cc(C(=O)N3CCN(c4ccc(F)cc4)CC3)no2)c1 | -0.5 | -2.4 | -6.9 | -17.5 | 14.6 | x | x | x | x | x
O=C(O)Cn1nnc(-c2ccc(OCc3ccccc3Cl)cc2)n1 | x | 0.2 | 2.8 | 16.7 | x | x | x | x | x | x
COc1ccc(NC(=S)NNc2ccc([N+](=O)[O-])cc2S(=O)(=O)Nc2ccc(C)cc2C)cc1 | 42.1* | -2.1 | -11.8 | 0.3 | 27.1 | x | x | x | x | x
